Laboratory results taken from ChEMBL document CHEMBL1124248, “Preparation and antischistosomal and antitumor activity of hycanthone and some of its congeners. Evidence for the mode of action of hycanthone” (1988).
“And” between values parts separate entries of the source, which are not always exact repeats. Equal entries are not always repeated.

How the values were obtained:
Type in all cases: functional
Mus musculus [1] = experiment: In vivo antitumor activity against p-388 lymphocytic leukemia in mice at 3.12 mg/kg
Summary of the method: (§1)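 Murine P388 lymphocytic leukemia model tested by the National Cancer Institute. Compound given once daily for 9 days; activity expressed as T/C.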

Mus musculus [2] = experiment: In vivo antitumor activity against p-388 lymphocytic leukemia in mice at 1.50 mg/kg; conditions: dose 1.5 mg/kg; summary of the method: as §1
Schistosoma mansoni [3] = experiment: Incorporation of 1.1 M *10e6 [3H]uridine in hycanthone(HC) resistant Schistosoma mansoni
Summary of the method: (§2)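 Adult HC-resistant S. mansoni were treated in vitro, and [3H]uridine incorporation by the worms was measured. Values are % of control. Concentrations are given in M × 10^6.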

Schistosoma mansoni [4] = experiment: Incorporation of 1.1 M *10e6 [3H]uridine in hycanthone(HC) sensitive Schistosoma mansoni
Schistosoma mansoni [5] = experiment: Incorporation of 5.5 M*10e6 [3H]uridine in hycanthone(HC) resistant Schistosoma mansoni; summary of the method: as §2
Schistosoma mansoni [6] = experiment: Incorporation of 5.5 M*10e6 [3H]uridine in hycanthone(HC) sensitive Schistosoma mansoni
Schistosoma mansoni [7] = experiment: Day 50% survival of worms in culture of HC sensitive Schistosoma mansoni
Mus musculus [8] = experiment: In vivo antitumor activity against p-388 lymphocytic leukemia in mice at 6.25 mg/kg; summary of the method: as §1
Schistosoma mansoni [9] = experiment: Incorporation of 1 M *10e6 [3H]uridine in hycanthone(HC) resistant Schistosoma mansoni; summary of the method: as §2
Schistosoma mansoni [10] = experiment: Incorporation of 5M*10e6 [3H]uridine in hycanthone(HC) resistant Schistosoma mansoni; summary of the method: as §2
Schistosoma mansoni [11] = experiment: Incorporation of 5M*10e6 [3H]uridine in hycanthone(HC) sensitive Schistosoma mansoni
Schistosoma mansoni [12] = experiment: Day 50% survival of worms in culture of HC resistant Schistosoma mansoni
Summary of the method: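 Adult HC-resistant S. mansoni were exposed in vitro and kept in culture. The value is the day by which 50% of worms were dead. Cultures were ended at different times in different experiments. Concentrations are given in M × 10^6.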

Schistosoma mansoni [13] = experiment: Incorporation of 1 M *10e6 [3H]uridine in hycanthone(HC) sensitive Schistosoma mansoni
Schistosoma mansoni [14] = experiment: Incorporation of 0.9 M *10e6 [3H]uridine in hycanthone(HC) resistant Schistosoma mansoni; summary of the method: as §2
Schistosoma mansoni [15] = experiment: Incorporation of 0.9 M *10e6 [3H]uridine in hycanthone(HC) sensitive Schistosoma mansoni
Schistosoma mansoni [16] = experiment: Incorporation of 4.5 M*10e6 [3H]uridine in hycanthone(HC) sensitive Schistosoma mansoni
Schistosoma mansoni [17] = experiment: Incorporation of 4.5M*10e6 [3H]uridine in hycanthone(HC) resistant Schistosoma mansoni; summary of the method: as §2

SMILES | T/C (Mus musculus [1]) [%] | T/C (Mus musculus [2]) [%] | Control (Schistosoma mansoni [3]) [%] | Control (Schistosoma mansoni [4]) [%] | Control (Schistosoma mansoni [5]) [%] | Control (Schistosoma mansoni [6]) [%] | Effect (Schistosoma mansoni [7]) | T/C (Mus musculus [8]) [%] | Control (Schistosoma mansoni [9]) [%] | Control (Schistosoma mansoni [10]) [%] | Control (Schistosoma mansoni [11]) [%] | Effect (Schistosoma mansoni [12]) [days] | Control (Schistosoma mansoni [13]) [%] | Control (Schistosoma mansoni [14]) [%] | Control (Schistosoma mansoni [15]) [%] | Control (Schistosoma mansoni [16]) [%] | Control (Schistosoma mansoni [17]) [%]
CCCNC(=O)OCc1ccc(NCCN(CC)CC)c2c(=O)c3ccccc3sc12 | 117 | 99 | 100 | 40 | 56 | 22 | >12 days and 10 days | 134 |  |  |  |  |  |  |  |  | 
CCN(CC)CCNc1ccc(COC(=O)Nc2ccccc2)c2sc3ccccc3c(=O)c12 |  |  |  |  |  |  | 8 days | 111 | 33 | 32 | 7 | 12 | 18 |  |  |  | 
CCN(CC)CCNc1ccc(COC(=O)c2cc([N+](=O)[O-])cc([N+](=O)[O-])c2)c2sc3ccccc3c(=O)c12 |  |  |  |  |  |  | 7 days |  |  |  |  | >17 |  | 95 | 50 | 0 | 105
